Experimental data: ChEMBL document CHEMBL5338825, “Structure-Based Discovery of Inhibitors of the SARS-CoV-2 Nsp14 N7-Methyltransferase” (J Med Chem, 2023)
Activity calls are given as the source filed them. The calls are words filed in the database; no cut-off is given here.

Experiments:
Homo sapiens [1] = organism: Homo sapiens; assay: Inhibition of MDH (unknown origin) using oxaloacetic acid as substrate preincubated with compound for 5 mins followed by substrate addition and measured after 1.5 min in the presence of NADH by absorbance based plate reader analysis; conditions: time 6.5 min
Procedure, shortened: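 MDH assay at room temperature in 50 mM KPi, pH 7.0, with 1% v/v DMSO final. Compound preincubated 5 min with 2 nM enzyme. Reaction started with 200 μM NADH plus 200 μM oxaloacetic acid, and absorbance followed at 340 nm for 1 min 30 s. Initial rate divided by the DMSO control rate. Single top concentration in triplicate; eight-point half-log curves in triplicate where inhibition exceeded 40%.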

[2] = molecular target: Histone-lysine N-methyltransferase 2C (Homo sapiens) (UniProt Q8NEZ4); assay: Inhibition of human MLL3 using biotin-tagged Histone H3 and 3H-SAM as substrate at 10 uM incubated for 1 hrs by TopCount scintillation proximity assay relative to control
Procedure, shortened: (§1)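 Human methyltransferase panel, radiometric assays. Each compound tested at a single 10 μM concentration in triplicate. Enzymes inhibited by more than 50% were taken on to concentration–response.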

[3] = molecular target: Replicase polyprotein 1ab (Severe acute respiratory syndrome coronavirus 2) (UniProt P0DTD1); assay: Non-covalent inhibition of N-terminal 6His/SUMO-tagged SARS-CoV-2 NSP14 expressed in Escherichia coli Rosetta 2 (DE3) PlysS cells using 5'GpppACCCCCCCCC-Biotin 3' and 3H-SAM as substrates incubated for 30 mins by TopCount scintillation proximity assay
Procedure, shortened: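 Radiometric N7-MTase assay tracking [3H]-methyl transfer from SAM onto the cap of […] RNA, run with 0.01% v/v Triton X-100. Concentration–response in triplicate to give IC50.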

[4] = molecular target: Histone-lysine N-methyltransferase SETDB1 (Homo sapiens) (UniProt Q15047); assay: Inhibition of human SETDB1 using biotin-tagged Histone H3 and 3H-SAM as substrate at 10 uM incubated for 1 hrs by TopCount scintillation proximity assay relative to control
Procedure, shortened: (§2)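 Selectivity panel against human SAM-dependent methyltransferases, radiometric format. Single test concentration of 10 μM, triplicate, read as percent inhibition.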

Bacteria = assay: Inhibition of beta-lactamase AmpC (unknown origin) pre-incubated with compound for 5 mins followed by substrate addition and measured after 1.5 mins by absorbance based plate reader analysis; conditions: time 6.5 min
Procedure, shortened: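 AmpC at 2 nM preincubated 5 min with compound at room temperature in 50 mM KPi, pH 7.0, with 1% v/v DMSO. Started with 50 μM CENTA (read at 405 nm) or 50 μM nitrocefin (read at 490 nm), monitored 1 min 30 s. Initial rate taken as % of DMSO control. Top concentration in triplicate; eight-point half-log curves in triplicate where inhibition exceeded 40%.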

Homo sapiens [5] = organism: Homo sapiens; assay: Inhibition of human EZH2 using biotin-tagged Histone H3 and 3H-SAM as substrate at 10 uM incubated for 1 hrs by TopCount scintillation proximity assay relative to control; procedure, shortened: as §1
[6] = molecular target: Protein arginine N-methyltransferase 3 (Homo sapiens, UniProt O60678); assay: Inhibition of human PRMT3 using biotin-tagged Histone H4 and 3H-SAM as substrate at 10 uM incubated for 1 hrs by TopCount scintillation proximity assay relative to control; procedure, shortened: as §1
Protein arginine N-methyltransferase 3, sequence (O60678 2-531 limits assumed): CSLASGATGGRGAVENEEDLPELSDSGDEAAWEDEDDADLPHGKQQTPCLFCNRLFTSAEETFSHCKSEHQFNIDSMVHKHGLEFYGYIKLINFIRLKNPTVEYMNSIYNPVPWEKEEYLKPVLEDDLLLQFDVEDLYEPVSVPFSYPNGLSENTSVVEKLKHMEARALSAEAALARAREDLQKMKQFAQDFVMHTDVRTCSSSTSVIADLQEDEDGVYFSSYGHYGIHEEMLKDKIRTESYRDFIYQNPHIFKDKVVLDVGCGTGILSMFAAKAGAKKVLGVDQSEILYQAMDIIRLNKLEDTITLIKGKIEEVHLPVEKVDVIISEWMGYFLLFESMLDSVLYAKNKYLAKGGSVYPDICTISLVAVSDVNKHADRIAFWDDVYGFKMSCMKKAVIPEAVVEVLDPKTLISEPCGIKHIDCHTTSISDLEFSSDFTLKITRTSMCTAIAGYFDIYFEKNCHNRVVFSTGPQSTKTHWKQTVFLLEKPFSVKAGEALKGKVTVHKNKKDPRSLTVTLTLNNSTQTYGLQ

[7] = molecular target: Replicase polyprotein 1ab (Severe acute respiratory syndrome coronavirus 2, UniProt P0DTD1); assay: Inhibition of N-terminal 6His/SUMO-tagged SARS-CoV-2 NSP14 expressed in Escherichia coli Rosetta 2 (DE3) PlysS cells using 5'GpppACCCCCCCCC-Biotin 3' and 3H-SAM as substrates incubated for 30 mins by TopCount scintillation proximity assay
[8] = molecular target: Histone-lysine N-methyltransferase SUV39H2 (Homo sapiens) (UniProt Q9H5I1); assay: Inhibition of human SUV39H2 using Biotin-tagged histone H3 and 3H-SAM as substrate at 10 uM incubated for 1 hrs by TopCount scintillation proximity assay relative to control; procedure, shortened: as §2
Histone-lysine N-methyltransferase SUV39H2 (Homo sapiens), sequence (Q9H5I1 whole entry): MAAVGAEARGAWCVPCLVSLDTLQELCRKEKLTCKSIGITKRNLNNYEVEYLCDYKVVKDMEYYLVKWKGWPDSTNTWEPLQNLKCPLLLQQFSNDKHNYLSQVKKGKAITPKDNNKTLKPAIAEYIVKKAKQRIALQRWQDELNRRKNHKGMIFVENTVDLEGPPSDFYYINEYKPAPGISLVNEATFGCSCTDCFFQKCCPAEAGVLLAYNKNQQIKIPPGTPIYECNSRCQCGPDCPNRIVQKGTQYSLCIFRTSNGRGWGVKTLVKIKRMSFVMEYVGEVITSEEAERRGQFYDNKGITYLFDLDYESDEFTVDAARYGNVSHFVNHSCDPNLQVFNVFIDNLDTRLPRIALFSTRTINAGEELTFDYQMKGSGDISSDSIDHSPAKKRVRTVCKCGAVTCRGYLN

[9] = molecular target: Replicase polyprotein 1ab (Severe acute respiratory syndrome coronavirus 2) (UniProt P0DTD1); assay: Competitive inhibition of N-terminal 6His/SUMO-tagged SARS-CoV-2 NSP14 expressed in Escherichia coli Rosetta 2 (DE3) PlysS cells using 5'GpppACCCCCCCCC-Biotin 3' and 3H-SAM as substrates at increasing concentration incubated for 30 mins by TopCount scintillation proximity assay
Procedure, shortened: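 Competition pattern read from IC50 shifts. […] Separately, SAM fixed at 1.25 μM (5× Km) with RNA varied up to 0.5 μM (10× Km). A linear rise of IC50 with substrate concentration was taken as competitive inhibition.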

[10] = molecular target: RNA 5'-monophosphate methyltransferase (Homo sapiens) (UniProt Q7Z5W3); assay: Inhibition of human BCDIN3D using biotin-tagged microRNA-145 and 3H-SAM as substrate at 10 uM incubated for 1 hrs by TopCount scintillation proximity assay relative to control; procedure, shortened: as §1
RNA 5'-monophosphate methyltransferase (Homo sapiens), sequence (Q7Z5W3 whole entry): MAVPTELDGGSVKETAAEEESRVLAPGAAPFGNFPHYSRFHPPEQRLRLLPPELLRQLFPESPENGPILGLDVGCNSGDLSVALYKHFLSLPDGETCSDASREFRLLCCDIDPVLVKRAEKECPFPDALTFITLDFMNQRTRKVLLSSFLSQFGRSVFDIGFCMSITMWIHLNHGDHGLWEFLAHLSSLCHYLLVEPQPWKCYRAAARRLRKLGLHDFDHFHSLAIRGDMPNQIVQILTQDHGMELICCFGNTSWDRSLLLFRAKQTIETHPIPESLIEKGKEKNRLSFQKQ

[11] = molecular target: Histone-lysine N-methyltransferase SUV39H1 (Homo sapiens) (UniProt O43463); assay: Inhibition of human SUV39H1 using Biotin-tagged histone H3 and 3H-SAM as substrate at 10 uM incubated for 1 hrs by TopCount scintillation proximity assay relative to control; procedure, shortened: as §2
Histone-lysine N-methyltransferase SUV39H1 (Homo sapiens), sequence (O43463 whole entry): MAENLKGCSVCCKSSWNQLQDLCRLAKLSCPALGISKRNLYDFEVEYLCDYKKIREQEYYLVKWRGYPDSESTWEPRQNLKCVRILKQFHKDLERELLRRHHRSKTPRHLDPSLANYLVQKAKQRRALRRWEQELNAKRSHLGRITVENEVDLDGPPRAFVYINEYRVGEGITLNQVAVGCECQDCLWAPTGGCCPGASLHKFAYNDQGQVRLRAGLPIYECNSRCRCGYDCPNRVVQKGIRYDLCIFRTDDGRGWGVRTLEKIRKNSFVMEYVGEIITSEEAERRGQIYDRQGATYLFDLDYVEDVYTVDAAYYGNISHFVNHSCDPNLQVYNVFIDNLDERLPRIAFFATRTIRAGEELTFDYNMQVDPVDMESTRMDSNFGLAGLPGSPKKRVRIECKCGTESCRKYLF

[12] = molecular target: Histone-lysine N-methyltransferase ASH1L (Homo sapiens) (UniProt Q9NR48); assay: Inhibition of human ASH1L using chicken nucleosome and 3H-SAM as substrate at 10 uM incubated for 1 hrs by TopCount scintillation proximity assay relative to control; procedure, shortened: as §1
[13] = molecular target: Histone-lysine N-methyltransferase SMYD3 (Homo sapiens) (UniProt Q9H7B4); assay: Inhibition of human SMYD3 using biotin-tagged MAP3K2 and 3H-SAM as substrate at 10 uM incubated for 1 hrs by TopCount scintillation proximity assay relative to control; procedure, shortened: as §2
Histone-lysine N-methyltransferase SMYD3 (Homo sapiens), sequence (Q9H7B4 whole entry): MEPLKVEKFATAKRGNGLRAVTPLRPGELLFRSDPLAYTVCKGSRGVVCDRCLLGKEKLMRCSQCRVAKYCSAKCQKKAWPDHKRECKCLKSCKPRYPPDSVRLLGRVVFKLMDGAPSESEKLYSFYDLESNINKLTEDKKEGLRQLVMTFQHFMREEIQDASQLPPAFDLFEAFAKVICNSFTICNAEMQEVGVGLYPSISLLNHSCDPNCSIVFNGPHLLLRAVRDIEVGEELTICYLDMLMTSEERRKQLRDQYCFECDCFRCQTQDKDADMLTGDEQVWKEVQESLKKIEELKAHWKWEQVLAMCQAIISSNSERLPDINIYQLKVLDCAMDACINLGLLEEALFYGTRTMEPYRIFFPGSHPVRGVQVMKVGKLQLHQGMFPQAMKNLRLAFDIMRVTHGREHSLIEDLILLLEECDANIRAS

[14] = Aggregation property of the compound in KPi buffer at pH 7.0 assessed as formation of colloid-like particles by dynamic light scattering analysis; assay type: physicochemical
Procedure, shortened: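 Compounds diluted as 8-point half-log series in filtered 50 mM KPi, pH 7.0, with 1% v/v DMSO final. Particles detected by dynamic light scattering, triplicate at each concentration. CAC taken as the intersection of separate nonlinear fits to aggregating (>10^6 scattering intensity) and non-aggregating data.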

[15] = molecular target: Histone-lysine N-methyltransferase 2A (Homo sapiens, UniProt Q03164); assay: Inhibition of human MLL1 using biotin-tagged Histone H3 and 3H-SAM as substrate at 10 uM incubated for 1 hrs by TopCount scintillation proximity assay relative to control; procedure, shortened: as §1
[16] = molecular target: Protein arginine N-methyltransferase 7 (Homo sapiens) (UniProt Q9NVM4); assay: Inhibition of human PRMT7 using biotin-tagged Histone H2B and 3H-SAM as substrate at 10 uM incubated for 1 hrs by TopCount scintillation proximity assay relative to control; procedure, shortened: as §1
Protein arginine N-methyltransferase 7 (Homo sapiens), sequence (Q9NVM4 whole entry): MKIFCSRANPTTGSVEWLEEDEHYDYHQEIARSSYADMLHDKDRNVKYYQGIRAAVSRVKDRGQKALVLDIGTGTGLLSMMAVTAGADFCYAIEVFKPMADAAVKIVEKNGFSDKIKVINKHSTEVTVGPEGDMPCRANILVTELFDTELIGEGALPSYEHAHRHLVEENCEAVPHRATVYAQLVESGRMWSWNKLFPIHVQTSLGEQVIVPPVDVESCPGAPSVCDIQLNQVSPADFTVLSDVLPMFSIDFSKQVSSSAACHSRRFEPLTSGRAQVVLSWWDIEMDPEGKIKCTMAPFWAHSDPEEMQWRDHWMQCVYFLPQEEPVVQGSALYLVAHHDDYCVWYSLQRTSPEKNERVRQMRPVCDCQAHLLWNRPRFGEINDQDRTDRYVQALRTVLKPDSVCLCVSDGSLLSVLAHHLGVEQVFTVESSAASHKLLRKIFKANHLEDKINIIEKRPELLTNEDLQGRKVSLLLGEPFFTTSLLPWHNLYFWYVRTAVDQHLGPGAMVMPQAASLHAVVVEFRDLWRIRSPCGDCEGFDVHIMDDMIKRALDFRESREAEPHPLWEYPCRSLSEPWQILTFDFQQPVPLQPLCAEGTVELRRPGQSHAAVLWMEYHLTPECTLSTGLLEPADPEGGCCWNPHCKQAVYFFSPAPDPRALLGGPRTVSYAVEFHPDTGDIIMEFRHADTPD

[17] = molecular target: Protein arginine N-methyltransferase 9 (Homo sapiens) (UniProt Q6P2P2); assay: Inhibition of human PRMT9 using biotin-tagged SAP145 and 3H-SAM as substrate at 10 uM incubated for 1 hrs by TopCount scintillation proximity assay relative to control; procedure, shortened: as §1
Protein arginine N-methyltransferase 9 (Homo sapiens), sequence (Q6P2P2 whole entry): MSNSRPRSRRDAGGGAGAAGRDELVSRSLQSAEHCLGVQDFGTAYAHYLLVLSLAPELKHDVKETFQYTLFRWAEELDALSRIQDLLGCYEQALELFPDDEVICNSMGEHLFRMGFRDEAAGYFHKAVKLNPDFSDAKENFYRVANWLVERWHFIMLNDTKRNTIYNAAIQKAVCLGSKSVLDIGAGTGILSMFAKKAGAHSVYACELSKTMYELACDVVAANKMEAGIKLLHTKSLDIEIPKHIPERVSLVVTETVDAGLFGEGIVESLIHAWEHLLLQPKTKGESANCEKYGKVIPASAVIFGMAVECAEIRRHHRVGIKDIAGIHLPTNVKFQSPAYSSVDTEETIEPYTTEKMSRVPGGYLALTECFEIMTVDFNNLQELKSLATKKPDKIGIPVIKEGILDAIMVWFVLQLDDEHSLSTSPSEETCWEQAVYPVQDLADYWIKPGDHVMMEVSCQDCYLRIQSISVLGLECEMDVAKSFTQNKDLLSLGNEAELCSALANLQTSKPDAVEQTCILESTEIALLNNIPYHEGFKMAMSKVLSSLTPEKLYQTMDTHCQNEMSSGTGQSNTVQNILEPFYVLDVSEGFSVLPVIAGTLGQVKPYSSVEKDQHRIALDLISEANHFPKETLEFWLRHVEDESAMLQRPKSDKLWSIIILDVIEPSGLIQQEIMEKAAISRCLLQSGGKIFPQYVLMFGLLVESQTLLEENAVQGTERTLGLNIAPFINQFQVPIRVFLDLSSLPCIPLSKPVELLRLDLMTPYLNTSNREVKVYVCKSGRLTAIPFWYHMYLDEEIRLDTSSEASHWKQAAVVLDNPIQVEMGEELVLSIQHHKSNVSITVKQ

[18] = molecular target: Histone-arginine methyltransferase CARM1 (Homo sapiens) (UniProt Q86X55); assay: Inhibition of human PRMT4 using biotin-tagged Histone H3 and 3H-SAM as substrate at 10 uM incubated for 1 hrs by TopCount scintillation proximity assay relative to control; procedure, shortened: as §1
Histone-arginine methyltransferase CARM1 (Homo sapiens), sequence (Q86X55 whole entry): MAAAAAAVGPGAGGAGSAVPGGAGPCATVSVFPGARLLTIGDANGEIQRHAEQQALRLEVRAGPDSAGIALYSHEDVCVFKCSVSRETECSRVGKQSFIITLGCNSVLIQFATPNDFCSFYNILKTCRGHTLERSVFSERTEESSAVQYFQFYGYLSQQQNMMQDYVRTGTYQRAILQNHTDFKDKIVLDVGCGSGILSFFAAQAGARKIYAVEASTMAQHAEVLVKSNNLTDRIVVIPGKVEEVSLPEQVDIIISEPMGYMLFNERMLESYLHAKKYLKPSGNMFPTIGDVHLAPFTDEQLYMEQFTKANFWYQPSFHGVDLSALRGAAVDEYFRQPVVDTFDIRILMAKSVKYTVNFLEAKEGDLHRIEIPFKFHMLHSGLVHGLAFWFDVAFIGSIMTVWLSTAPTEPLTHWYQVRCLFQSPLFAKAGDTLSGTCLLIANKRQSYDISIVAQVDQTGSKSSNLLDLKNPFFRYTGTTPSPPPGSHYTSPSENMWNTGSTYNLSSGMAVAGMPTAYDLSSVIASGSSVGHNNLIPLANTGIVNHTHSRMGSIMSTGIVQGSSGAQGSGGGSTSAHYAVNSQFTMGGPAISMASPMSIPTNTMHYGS

## Cc1c(C(=O)/C=C/c2ccc(O)c([N+](=O)[O-])c2)c(C#N)c2n1CCC2
Homo sapiens [1]
  inhibition: Active
[2]
  inhibition: < 50%
[3]
  inhibition: Active
[4]
  inhibition: < 50%
Bacteria
  inhibition: Active
Homo sapiens [5]
  inhibition: < 50%
[6]
  inhibition: < 50%
[7]
  IC50: 50 µM
[8]
  inhibition: < 50%
[9]
  inhibition: Active
[10]
  inhibition: < 50%
[11]
  inhibition: < 50%
[12]
  inhibition: < 50%
[13]
  inhibition: < 50%
[14]
  Activity: Not Active
[15]
  inhibition: < 50%
[16]
  inhibition: < 50%
[17]
  inhibition: < 50%
[18]
  inhibition: < 50%
